ChEMBL document CHEMBL4765263, “Design, synthesis, biological evaluation of 6-(2-amino-1H-benzo[d]imidazole-6-yl)quinazolin-4(3H)-one derivatives as novel anticancer agents with Aurora kinase inhibition” (Eur J Med Chem, 2020)
Calls of active or inactive are those of the source. The calls are words filed in the database; no cut-off is given here.

Tests used:
PC-3 = assay: Cytotoxicity against human PC-3 cells assessed as reduction in cell viability incubated for 72 hrs by MTT assay; assay type: functional, cell-based; conditions: PC-3, 72 h
How it was run: (§1)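 MTT viability assay. Cells kept in DMEM with 10% FBS at 37 °C and 5% CO2. Seeded at 5×10^3 cells per well and exposed to a range of compound concentrations from 20 mM DMSO stocks. IC50 is the mean of triplicate measurements.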

MDA-MB-231 [1] = assay: Cytotoxicity against human MDA-MB-231 cells assessed as cell blebbing at >1 uM incubated for 48 hrs; assay type: functional, cell-based; conditions: dose microM >1, time 48.0 hrs
MDA-MB-231 [2] = assay: Induction of apoptosis in human MDA-MB-231 cells assessed as viable cells at 4 uM incubated for 48 hrs by annexin V-FITC and PI staining based flow cytometry analysis (reference value: 90.49 %); assay type: functional; conditions: read-out: Activity
MDA-MB-231 [3] = assay: Induction of apoptosis in human MDA-MB-231 cells assessed as increase in caspase-9 cleavage at 1 to 4 uM incubated for 48 hrs by Western blot analysis; assay type: functional, cell-based; conditions: dose 1-4 µM
How it was run: (§2)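 MDA-MB-231 cells treated for 48 h at set concentrations. Cleaved PARP, cleaved caspase-3 and cleaved caspase-9 detected by Western blot and quantified by densitometry. Mean ± SEM, n = 3.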

MDA-MB-231 [4] = assay: Induction of cell cycle arrest in human MDA-MB-231 cells assessed as S phase accumulation at 1 uM incubated for 24 hrs by PI staining based flow cytometry analysis (reference value: 38.65 %); assay type: functional
MDA-MB-231 [5] = assay: Induction of apoptosis in human MDA-MB-231 cells assessed as early apoptotic cells at 4 uM incubated for 48 hrs by annexin V-FITC and PI staining based flow cytometry analysis (reference value: 3.90 %); assay type: functional
MDA-MB-231 [6] = assay: Induction of apoptosis in human MDA-MB-231 cells assessed as increase in caspase-3 cleavage at 1 to 4 uM incubated for 48 hrs by Western blot analysis; assay type: functional, cell-based; conditions: dose 1-4 µM; how it was run: as §2
Aurora kinase A = molecular target: T1, Aurora kinase A (Homo sapiens, UniProt O14965); assay: Inhibition of Aurora A (unknown origin) incubated for 1 hrs by HTRF assay
T1 sequence (O14965 whole entry): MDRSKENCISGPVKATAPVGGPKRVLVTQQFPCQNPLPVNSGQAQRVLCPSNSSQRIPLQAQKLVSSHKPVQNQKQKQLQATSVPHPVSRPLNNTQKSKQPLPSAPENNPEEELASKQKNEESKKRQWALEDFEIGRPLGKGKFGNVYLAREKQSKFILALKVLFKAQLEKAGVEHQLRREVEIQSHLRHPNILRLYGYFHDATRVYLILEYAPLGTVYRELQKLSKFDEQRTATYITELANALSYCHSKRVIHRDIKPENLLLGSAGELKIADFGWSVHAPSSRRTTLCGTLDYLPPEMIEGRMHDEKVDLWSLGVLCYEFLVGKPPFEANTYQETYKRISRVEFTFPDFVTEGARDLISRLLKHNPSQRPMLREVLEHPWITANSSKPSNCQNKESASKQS

MDA-MB-231 [7] = assay: Induction of cell cycle arrest in human MDA-MB-231 cells assessed as G2/M phase accumulation at 2 uM incubated for 24 hrs by PI staining based flow cytometry analysis (reference value: 16.62 %); assay type: functional
MDA-MB-231 [8] = assay: Induction of cell cycle arrest in human MDA-MB-231 cells assessed as G0/G1 phase accumulation at 2 uM incubated for 24 hrs by PI staining based flow cytometry analysis (reference value: 42.84 %); assay type: functional
MDA-MB-231 [9] = assay: Induction of cell cycle arrest in human MDA-MB-231 cells assessed as G0/G1 phase accumulation at 4 uM incubated for 24 hrs by PI staining based flow cytometry analysis (reference value: 42.84 %); assay type: functional
MDA-MB-231 [10] = assay: Induction of apoptosis in human MDA-MB-231 cells assessed as early apoptotic cells at 2 uM incubated for 48 hrs by annexin V-FITC and PI staining based flow cytometry analysis (reference value: 3.90 %); assay type: functional
MDA-MB-231 [11] = assay: Induction of apoptosis in human MDA-MB-231 cells assessed as increase in PARP cleavage at 1 to 4 uM incubated for 48 hrs by Western blot analysis; assay type: functional, cell-based; conditions: dose 1-4 µM; how it was run: as §2
MDA-MB-231 [12] = assay: Induction of apoptosis in human MDA-MB-231 cells assessed as necrotic cells at 1 uM incubated for 48 hrs by annexin V-FITC and PI staining based flow cytometry analysis (reference value: 3.08 %); assay type: functional
MDA-MB-231 [13] = assay: Induction of cell cycle arrest in human MDA-MB-231 cells assessed as G0/G1 phase accumulation at 1 uM incubated for 24 hrs by PI staining based flow cytometry analysis (reference value: 42.84 %); assay type: functional
MDA-MB-231 [14] = assay: Induction of cell cycle arrest in human MDA-MB-231 cells assessed as G2/M phase accumulation at 5 uM incubated for 16 hrs by PI staining based flow cytometry analysis (reference value: 16.62 %)
MDA-MB-231 [15] = assay: Cytotoxicity against human MDA-MB-231 cells assessed as cell shrinkage at >1 uM incubated for 48 hrs; assay type: functional, cell-based; conditions: dose microM >1, time 48.0 hrs
SH-SY5Y = assay: Cytotoxicity against human SH-SY5Y cells assessed as reduction in cell viability incubated for 72 hrs by MTT assay; assay type: functional, cell-based; how it was run: as §1
MDA-MB-231 [16] = assay: Induction of cell cycle arrest in human MDA-MB-231 cells assessed as G2/M phase accumulation at 1 uM incubated for 24 hrs by PI staining based flow cytometry analysis (reference value: 16.62 %); assay type: functional
[17] = molecular target: T2, Aurora kinase A (Homo sapiens) (UniProt O14965); assay: Inhibition of Aurora A in human MDA-MB-231 cells assessed as reduction in Aurora Thr288 residue phosphorylation incubated for 24 hrs by Western blot analysis; assay type: cell-based; conditions: dose 1-4 µM
T2 sequence (whole entry): T1 sequence (O14965 whole entry)
How it was run: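 MDA-MB-231 cells exposed to DMSO or drug at set concentrations for 24 h. Western blot for phospho-Aurora A at Thr288 or phospho-histone H3 at Ser10, with total Aurora A, histone H3 and GAPDH antibodies also used. Bands quantified by densitometry.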

MDA-MB-231 [18] = assay: Antiproliferative activity against human MDA-MB-231 cells assessed as reduction in cell growth incubated for 48 hrs; assay type: functional, cell-based; conditions: dose 0.5-2 µM
MDA-MB-231 [19] = assay: Induction of cell cycle arrest in human MDA-MB-231 cells assessed as increase G2/M phase accumulation incubated for 24 hrs by PI staining based flow cytometry analysis; assay type: functional; conditions: dose 1-4 µM
[20] = tested on: MDA-MB-231 (Homo sapiens); assay: Anticlonogenic activity against human MDA-MB-231 cells assessed as inhibition of colony formation at 0.5 to 2 uM incubated for 72 hrs followed by replacement of medium and measured after 10 days by crystal violet staining based visual analysis; conditions: dose 0.5-2 µM
MDA-MB-231 [21] = assay: Induction of apoptosis in human MDA-MB-231 cells assessed as viable cells at 1 uM incubated for 48 hrs by annexin V-FITC and PI staining based flow cytometry analysis (reference value: 90.49 %); assay type: functional; conditions: read-out: Activity
MDA-MB-231 [22] = assay: Cytotoxicity against human MDA-MB-231 cells assessed as reduction in cell viability incubated for 72 hrs by MTT assay; assay type: functional, cell-based; conditions: MDA-MB-231, 72 h; how it was run: as §1
Aurora kinase B = Aurora kinase B (Homo sapiens, UniProt Q96GD4); assay: Inhibition of Aurora B (unknown origin) incubated for 1 hrs by HTRF assay
Chain of Aurora kinase B (Q96GD4 whole entry): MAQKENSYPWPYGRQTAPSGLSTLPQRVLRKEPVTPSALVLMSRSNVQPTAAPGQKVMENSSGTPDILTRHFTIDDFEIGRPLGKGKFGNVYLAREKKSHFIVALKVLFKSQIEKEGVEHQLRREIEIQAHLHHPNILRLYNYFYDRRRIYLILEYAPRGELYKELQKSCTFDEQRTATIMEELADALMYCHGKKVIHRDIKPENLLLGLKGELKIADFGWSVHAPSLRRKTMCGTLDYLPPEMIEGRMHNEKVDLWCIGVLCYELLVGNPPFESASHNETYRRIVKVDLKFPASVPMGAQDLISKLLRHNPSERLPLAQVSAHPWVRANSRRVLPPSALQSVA

MDA-MB-231 [23] = assay: Induction of apoptosis in human MDA-MB-231 cells assessed as viable cells at 2 uM incubated for 48 hrs by annexin V-FITC and PI staining based flow cytometry analysis (reference value: 90.49 %); assay type: functional; conditions: read-out: Activity

CCC(=O)Nc1nc2ccc(-c3ccc4ncn(CCN5CCOCC5)c(=O)c4c3)cc2[nH]1
IC50 (PC-3): 1090 nM | Activity (MDA-MB-231 [1]): Active | viability at 4 µM (MDA-MB-231 [2]): 53.4% | Activity (MDA-MB-231 [3]): Active | Activity (MDA-MB-231 [4]): 38.28% | Activity (MDA-MB-231 [5]): 15.33% | Activity (MDA-MB-231 [6]): Active | IC50 (Aurora kinase A): 21.9 nM | Activity (MDA-MB-231 [7]): 39.38% | Activity (MDA-MB-231 [8]): 28.68% | Activity (MDA-MB-231 [9]): 5.59% | Activity (MDA-MB-231 [10]): 11.61% | Activity (MDA-MB-231 [11]): Active | Activity (MDA-MB-231 [12]): 4.02% | Activity (MDA-MB-231 [13]): 36.36% | Activity (MDA-MB-231 [14]): 76.19% | Activity (MDA-MB-231 [15]): Active | IC50 (SH-SY5Y): 770 nM | Activity (MDA-MB-231 [16]): 21.84% | inhibition [17]: Dose-dependent effect | Activity (MDA-MB-231 [18]): Dose-dependent effect | Activity (MDA-MB-231 [19]): Dose-dependent effect | Activity [20]: Active | viability at 1 µM (MDA-MB-231 [21]): 89% | IC50 (MDA-MB-231 [22]): 380 nM | IC50 (Aurora kinase B): 273 nM | viability at 2 µM (MDA-MB-231 [23]): 68.2%
